Laboratory results: ChEMBL document CHEMBL2396515, “Quercetin-POC conjugates: Differential stability and bioactivity profiles between breast cancer (MCF-7) and colorectal carcinoma (HCT116) cell lines” (Bioorg Med Chem, 2013)
Activity calls are given as the source filed them. The calls are words filed in the database; no cut-off is given here.

Tests used:
[1] = Metabolic stability in human HCT116 cells assessed as compound remaining at 30 uM after 1 hr by HPLC analysis; type: ADME, cell-based, HCT-116; conditions: read-out: Stability
Method in brief: (§1)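 MCF-7 or HCT116 cells were seeded at 2×10^5 per well and grown 24 h at 37 °C, 5% CO2, then given 30 µM conjugate. At 1, 3, 6 and 12 h cells were PBS-washed, trypsinized, sonicated and filtered. Lysates were run on C18 HPLC (UV 340 nm). Each species is reported as a percentage of integrated peak area; peaks were identified by MALDI-TOF MS.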

[2] = tested on: MCF7; test: Drug metabolism in human MCF7 cells assessed as quercetin-glucuronide level at 30 uM after 1 hr by HPLC analysis; type: ADME, cell-based; conditions: mcf7, 1 h; method in brief: as §1
[3] = tested on: HCT-116; test: Drug metabolism in human HCT116 cells assessed as quercetin-glucuronide level at 30 uM after 1 hr by HPLC analysis; type: ADME, cell-based; conditions: hct-116, 1 h; method in brief: as §1
[4] = Solubility of the compound in PBS buffer at 300 uM; type: physicochemical
Method in brief: (§2)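 DMSO stocks ([…]–10 mM) were serially diluted into PBS pH 7.4 or DMEM with 10% FBS to final 0.5, 5, 25, 50, 100, 200 µM (2% DMSO) and 300 µM (3% DMSO). Solubility was judged by forward light scattering in a laser nephelometer.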

[5] = tested on: HCT-116; test: Drug metabolism in human HCT116 cells assessed as quercetin sulfate level at 30 uM after 12 hrs by HPLC analysis; type: ADME, cell-based; conditions: hct-116, 12 h; method in brief: as §1
[6] = Metabolic stability in human MCF7 cells assessed as compound remaining at 30 uM after 3 hrs by HPLC analysis; type: ADME, cell-based; conditions: read-out: Stability; method in brief: as §1
[7] = tested on: MCF7; test: Drug metabolism in human MCF7 cells assessed as quercetin-glucuronide level at 30 uM after 12 hrs by HPLC analysis; type: ADME, cell-based; conditions: mcf7, 12 h; method in brief: as §1
[8] = tested on: HCT-116; test: Drug metabolism in human HCT116 cells assessed as quercetin level at 30 uM after 6 hrs by HPLC analysis; type: ADME, cell-based; conditions: hct-116, 6 h; method in brief: as §1
[9] = tested on: HCT-116; test: Drug metabolism in human HCT116 cells assessed as quercetin level at 30 uM after 3 hrs by HPLC analysis; type: ADME, cell-based; conditions: hct-116, 3 h; method in brief: as §1
[10] = Metabolic stability in human HCT116 cells assessed as compound remaining at 30 uM after 6 hrs by HPLC analysis; type: ADME, cell-based, HCT-116; conditions: read-out: Stability; method in brief: as §1
[11] = tested on: HCT-116; test: Drug metabolism in human HCT116 cells assessed as quercetin sulfate level at 30 uM after 3 hrs by HPLC analysis; type: ADME, cell-based; conditions: hct-116, 3 h; method in brief: as §1
[12] = Half life of the compound in PBS buffer at pH 7.4 at 50 uM by HPLC analysis; type: physicochemical
Method in brief: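 Compound at 50 µM in PBS pH 7.4, incubated at 37 °C. Aliquots were drawn at 0, 1, 3, 6, 12, 24, 48 and 96 h and analysed by C18 reverse-phase HPLC with an acetonitrile/0.1% formic acid gradient, detected by UV at 340 nm.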

[13] = Metabolic stability in human MCF7 cells assessed as compound remaining at 30 uM after 1 hr by HPLC analysis; type: ADME, cell-based; conditions: read-out: Stability; method in brief: as §1
[14] = Half life of the compound in DMEM cell-free cell culture medium at 50 uM by HPLC analysis; type: physicochemical
Method in brief: (§3)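 Conjugates diluted from a 10 mM DMSO stock to 50 µM final in cell-free culture medium (DMEM with 10% FBS), held at 37 °C. Samples were taken at 0, 1, 3, 6, 12, 24, 48 and 96 h, vortexed, and run on C18 reverse-phase HPLC with an acetonitrile/0.1% formic acid gradient at 1 mL/min, detected by UV at 340 nm.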

[15] = tested on: HCT-116; test: Cytotoxicity against human HCT116 cells at 1 to 100 uM after 12 hrs by MTT assay; type: functional, cell-based
Method in brief: (§4)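 MCF-7 or HCT116 cells were seeded at 5×10^3 per well in DMEM with 10% FBS and grown 1 day at 37 °C, 5% CO2. Compounds in 1% DMSO were added at 1, 5, 10, 50, 100 or 250 µM. Viability was read by MTT after 12 h; each assay was done three times.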

[16] = tested on: MCF7; test: Drug metabolism in human MCF7 cells assessed as quercetin sulfate level at 30 uM after 12 hrs by HPLC analysis; type: ADME, cell-based; conditions: mcf7, 12 h; method in brief: as §1
[17] = tested on: MCF7; test: Drug metabolism in human MCF7 cells assessed as quercetin sulfate level at 30 uM after 1 hr by HPLC analysis; type: ADME, cell-based; conditions: mcf7, 1 h; method in brief: as §1
[18] = tested on: HCT-116; test: Drug metabolism in human HCT116 cells assessed as quercetin-glucuronide level at 30 uM after 3 hrs by HPLC analysis; type: ADME, cell-based; conditions: hct-116, 3 h; method in brief: as §1
[19] = Metabolic stability in human HCT116 cells assessed as compound remaining at 30 uM after 3 hrs by HPLC analysis; type: ADME, cell-based, HCT-116; conditions: read-out: Stability; method in brief: as §1
[20] = tested on: MCF7; test: Cytotoxicity against human MCF7 cells at 1 to 100 uM after 12 hrs by MTT assay; type: functional, cell-based; method in brief: as §4
[21] = tested on: HCT-116; test: Drug metabolism in human HCT116 cells assessed as quercetin-glucuronide level at 30 uM after 6 hrs by HPLC analysis; type: ADME, cell-based; conditions: hct-116, 6 h; method in brief: as §1
[22] = Metabolic stability in human HCT116 cells assessed as compound remaining at 30 uM after 12 hrs by HPLC analysis; type: ADME, cell-based, HCT-116; conditions: read-out: Stability; method in brief: as §1
[23] = tested on: HCT-116; test: Drug metabolism in human HCT116 cells assessed as quercetin level at 30 uM after 12 hrs by HPLC analysis; type: ADME, cell-based; conditions: hct-116, 12 h; method in brief: as §1
[24] = tested on: HCT-116; test: Drug metabolism in human HCT116 cells assessed as quercetin level at 30 uM after 1 hr by HPLC analysis; type: ADME, cell-based; conditions: hct-116, 1 h; method in brief: as §1
[25] = tested on: HCT-116; test: Drug metabolism in human HCT116 cells assessed as quercetin sulfate level at 30 uM after 1 hr by HPLC analysis; type: ADME, cell-based; conditions: hct-116, 1 h; method in brief: as §1
[26] = tested on: HCT-116; test: Drug metabolism in human HCT116 cells assessed as quercetin-glucuronide level at 30 uM after 12 hrs by HPLC analysis; type: ADME, cell-based; conditions: hct-116, 12 h; method in brief: as §1
[27] = Metabolic stability in human MCF7 cells assessed as compound remaining at 30 uM after 6 hrs by HPLC analysis; type: ADME, cell-based; conditions: read-out: Stability; method in brief: as §1
[28] = Chemical stability of the compound in DMEM cell-free cell culture medium at 50 uM after 24 to 54 hrs by HPLC analysis; type: physicochemical; method in brief: as §3
[29] = tested on: MCF7; test: Metabolic stability in human MCF7 cells assessed as compound remaining at 30 uM after 12 hrs by HPLC analysis; type: ADME, cell-based; conditions: mcf7, 12 h; method in brief: as §1
[30] = tested on: HCT-116; test: Drug metabolism in human HCT116 cells assessed as quercetin sulfate level at 30 uM after 6 hrs by HPLC analysis; type: ADME, cell-based; conditions: hct-116, 6 h; method in brief: as §1
[31] = Solubility of the compound in PBS buffer at 0.5 to 300 uM; type: physicochemical; method in brief: as §2
[32] = Solubility of the compound in DMEM cell-free cell culture medium up to 100 uM; type: physicochemical; method in brief: as §2
[33] = tested on: MCF7; test: Drug metabolism in human MCF7 cells assessed as quercetin level at 30 uM after 12 hrs by HPLC analysis; type: ADME, cell-based; conditions: mcf7, 12 h; method in brief: as §1
[34] = tested on: MCF7; test: Drug metabolism in human MCF7 cells assessed as 7-O-POC-Q level at 30 uM after 12 hrs by HPLC analysis; type: ADME, cell-based; conditions: mcf7, 12 h; method in brief: as §1
[35] = tested on: MCF7; test: Drug metabolism in human MCF7 cells assessed as 3-O-POC-Q level at 30 uM after 12 hrs by HPLC analysis; type: ADME, cell-based; conditions: mcf7, 12 h; method in brief: as §1
[36] = tested on: HCT-116; test: Drug metabolism in human HCT116 cells assessed as 7-O-POC-Q level at 30 uM after 6 hrs by HPLC analysis; type: ADME, cell-based; conditions: hct-116, 6 h; method in brief: as §1
[37] = Drug degradation in DMEM cell-free cell culture medium assessed as formation of 3-O-POC-Q at 50 uM after 24 hrs by HPLC analysis; type: physicochemical; method in brief: as §3
[38] = tested on: HCT-116; test: Drug metabolism in human HCT116 cells assessed as 7-O-POC-Q level at 30 uM after 3 hrs by HPLC analysis; type: ADME, cell-based; conditions: hct-116, 3 h; method in brief: as §1
[39] = tested on: HCT-116; test: Drug metabolism in human HCT116 cells assessed as 7-O-POC-Q level at 30 uM after 12 hrs by HPLC analysis; type: ADME, cell-based; conditions: hct-116, 12 h; method in brief: as §1
[40] = tested on: HCT-116; test: Drug metabolism in human HCT116 cells assessed as 7-O-POC-Q level at 30 uM after 1 hr by HPLC analysis; type: ADME, cell-based; conditions: hct-116, 1 h; method in brief: as §1
[41] = tested on: MCF7; test: Drug metabolism in human MCF7 cells assessed as 7-O-POC-Q level at 30 uM after 6 hrs by HPLC analysis; type: ADME, cell-based; conditions: mcf7, 6 h; method in brief: as §1
[42] = tested on: MCF7; test: Drug metabolism in human MCF7 cells assessed as 7-O-POC-Q level at 30 uM after 3 hrs by HPLC analysis; type: ADME, cell-based; conditions: mcf7, 3 h; method in brief: as §1

CC(C)OC(=O)OCOc1c(-c2ccc(O)c(O)c2)oc2cc(O)cc(O)c2c1=O
remaining at 1 h, 30 µM [1]: 80%
Stability [2]: Stable
Stability [3]: Stable
solubility [4]: soluble
Stability [5]: Stable
remaining at 3 h, 30 µM [6]: 49%
Stability [7]: Stable
Stability [8]: Stable
Stability [9]: Stable
remaining at 6 h, 30 µM [10]: 71%
Stability [11]: Stable
half-life at 50 µM [12]: > 96 h
remaining at 1 h, 30 µM [13]: 92%
half-life at 50 µM [14]: 54 h
Activity [15]: inactive
Stability [16]: Stable
Stability [17]: Stable
Stability [18]: Stable
remaining at 3 h, 30 µM [19]: 76%
Activity [20]: Active
Stability [21]: Stable
remaining at 12 h, 30 µM [22]: 65%
Stability [23]: Stable
Stability [24]: Stable
Stability [25]: Stable
Stability [26]: Stable
remaining at 6 h, 30 µM [27]: 4%
Stability [28]: Stable
Stability [29]: Stable
Stability [30]: Stable
solubility [31]: soluble
solubility [32]: soluble
Stability [33]: Stable

CC(C)OC(=O)OCOc1cc(O)c2c(=O)c(OCOC(=O)OC(C)C)c(-c3ccc(O)c(O)c3)oc2c1
remaining at 1 h, 30 µM [1]: 64%
Stability [3]: Stable
Stability [5]: Stable
Stability [34]: Stable
Stability [35]: Stable
remaining at 3 h, 30 µM [6]: 6%
Stability [7]: Stable
Stability [8]: Stable
Stability [9]: Stable
remaining at 6 h, 30 µM [10]: 20%
Stability [11]: Stable
half-life at 50 µM [12]: > 96 h
remaining at 1 h, 30 µM [13]: 25%
half-life at 50 µM [14]: 24 h
Activity [15]: Active
Stability [16]: Stable
Stability [17]: Stable
Stability [18]: Stable
remaining at 3 h, 30 µM [19]: 47%
Stability [36]: Stable
Activity [20]: Active
Drug degradation [37]: Active
Stability [21]: Stable
Stability [38]: Stable
remaining at 12 h, 30 µM [22]: 3%
Stability [39]: Stable
Stability [24]: Stable
Stability [25]: Stable
Stability [26]: Stable
remaining at 6 h, 30 µM [27]: 1%
Stability [40]: Stable
Stability [29]: Stable
Stability [30]: Stable
solubility [31]: Insoluble
solubility [32]: soluble
Stability [33]: Stable
Stability [41]: Stable
Stability [42]: Stable
